94 compounds from ChEMBL document CHEMBL4513216, “Probing the Open Global Health Chemical Diversity Library for Multistage-Active Starting Points for Next-Generation Antimalarials” (ACS Infect Dis, 2020) can be followed below.

The nature of the series: Toxicity liver stage against HepG2, at 10uM. It is filed as cell-based. The conditions noted are these: human, HepG2-A16-CD81EGFP cells; read-out: INHIBITION
Also noted: test concentration 10 uM, cell line HepG2-A16-CD81EGFP. In short, it runs like this:
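Uninfected HepG2-A16-CD81EGFP cells, 3 × 10^3 per well, 1536-well, plated on prespotted compound at 10 μM final, parasite-free screening media added to match infected plates; puromycin 10 μM positive, DMSO 0.5% negative; run in parallel with 48 h PbLuc assay at 37 °C, 5% CO2; viability by CellTiter-Glo luminescence, normalized to controls.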
With `COCCCN1C(=O)CC[C@H]2CN(c3nc4ccccc4s3)CC[C@H]21`, the cytotoxicity at 10 µM is -9.59%.
As to `Cc1nc(C(=O)N2CCC(c3cc(CCO)n(C)n3)C2)co1` (centres undefined), the cytotoxicity at 10 µM was -5.42%.
For `COc1ccc(CNCC2CCN(CC(C)O)CC2)c2ccccc12` (centres undefined), the cytotoxicity at 10 µM was -11.5%.
Turning to `c1cncc(COC[C@@H]2CCC[C@@]23CNCCO3)c1`, the cytotoxicity at 10 µM was -106%.
The same measure for `CC(C)(C)C(O)CN1CCN(CC(=O)NC(C2CC2)C2CC2)CC1` (centres undefined): 3.51%; for `Cc1n[nH]c(C)c1CCC(=O)N(C)Cc1cn[nH]c1-c1ccc(F)cc1`: 7.86%; for `CNC(=O)c1cc(C2CCCN2)n[nH]1` (centres undefined): -11.9%.
The same measure for `CCCc1n[nH]c(C2CN(C(=O)C3=COCCC3)CCO2)n1` (centres undefined): -5.04%; for `COCC1CC2(CCN(C(=O)c3cc(C)oc3C)CC2)CN1C(C)C` (centres undefined): -11.4%; for `O=S(=O)(NCCn1ccc(-c2ccccn2)n1)C1CCCCC1`: 8.63%.
For `CCNC(=O)[C@@H]1C[C@@H](NC(=O)c2ccc(C#N)cc2)CN1CCCSC`, the cytotoxicity at 10 µM is -123%.
For `CC1CCC(NS(=O)(=O)CC(=O)NCC2CCC2)CC1` (centres undefined), the cytotoxicity at 10 µM is -3.17%.
As for `Cn1cc(CN2CCC3(CCCN(Cc4ccccn4)C3)CC2)cn1`, the cytotoxicity at 10 µM was -6.54%.
As for `CC(C)CC(=O)N1C[C@@H]2CCN(c3cnccn3)C[C@@H]2C1`, the cytotoxicity at 10 µM amounted to 3.44%.
Turning to `Cc1ccc(CN(CC(=O)N2CCOC(C)C2)C2CC2)cc1` (centres undefined), the cytotoxicity at 10 µM is -11.9%.
Turning to `CNCc1ccc([C@@H]2CN(C)C[C@H]2C(N)=O)cc1`, the cytotoxicity at 10 µM worked out at 7.67%.
As to `CN(C)C(CNC(=O)c1cc2c([nH]c1=O)CCCC2=O)c1ccsc1` (centres undefined), the cytotoxicity at 10 µM is -1.96%.
`CC(C)N(C(=O)CCc1cccc(F)c1)C1CCOCC1`: the cytotoxicity at 10 µM was -5.21%.
The same measure for `CCc1ccc(CN(CCCn2ccnc2)Cc2ccc(C)s2)o1`: 3.86%; for `CCCOc1ccc(CC2=NC(C)(CO)CO2)cc1` (centres undefined): 24.8%.
On to `O=C(Cn1cccnc1=O)NC(Cc1ccsc1)c1nccs1` (centres undefined), for which the cytotoxicity at 10 µM was -4.44%.
As for `Cc1ncc(CN(C)CC(O)c2ccc(Br)cc2)s1` (centres undefined), the cytotoxicity at 10 µM was 7.12%.
On to `COc1ccc2c(c1)c(C(=O)Nc1n[nH]c(C(C)C)n1)cn2C(C)C`, for which the cytotoxicity at 10 µM was -26.8%.
The same measure for `Cc1ccc(S(=O)(=O)NCCNc2cc(-n3cccc3)ncn2)c(C)c1`: -0.817%.
With `CC(C)c1nc(C2CCCN2CCS(=O)(=O)c2ccccc2)no1` (centres undefined) the figure was -5.28%; with `Cc1cnc2c(S(=O)(=O)NCC3CCN(C4CC4)C3)cccc2c1` (centres undefined), -6.36%.
On to `COc1ccc(CSCC(O)CO)c(Cl)c1` (centres undefined), for which the cytotoxicity at 10 µM is -142%.
On to `O=S(=O)(C1CC1)N1CCOC2(CCCN(c3ccccc3)C2)C1` (centres undefined), for which the cytotoxicity at 10 µM was -4.54%.
With `O=S(=O)(Nc1ncccc1F)c1cc(Cl)cc2c1OCC2`, the cytotoxicity at 10 µM is 1.6%.
Consider `COc1ccccc1N1CCN(CC[C@H](O)c2ccccc2)CC1=O`, for which the cytotoxicity at 10 µM was -0.081%.
On to `CCC(C)c1cc(C(=O)N(CC(=O)NC)c2cccc(F)c2)on1` (centres undefined), for which the cytotoxicity at 10 µM was 6.33%.
Consider `Cc1cc(C)n(C2CN(C(=O)CN3C(=O)CSc4ccccc43)C2)n1`, for which the cytotoxicity at 10 µM was -6.53%.
As for `CCc1cnc(N2C[C@@H]3C[C@H](C(=O)N(C)C)[C@H](C2)O3)nc1`, the cytotoxicity at 10 µM is -12.1%.
As to `Cn1cc(Cl)c(C(=O)N2CCC(N3CCc4ccccc4C3)CC2)n1`, the cytotoxicity at 10 µM is -2.27%.
Regarding `CCOc1ccccc1C(C(=O)O)N(C)Cc1nnc(C)o1` (centres undefined), the cytotoxicity at 10 µM is -9.77%.
Turning to `CCc1n[nH]c(C2CN(C(=O)c3ccc4c(c3)COC4)CCO2)n1` (centres undefined), the cytotoxicity at 10 µM is -1.63%.
With `COCCN(Cc1cnn(C)c1)C(=O)C1CCN(C2CCCCC2)CC1`, the cytotoxicity at 10 µM stood at 12.6%.
Regarding `Cc1ccoc1C(=O)N(CCN(C)C)Cc1ccccn1`, the cytotoxicity at 10 µM is -5.47%.
As to `Cc1nn(C)c(N2CCCN(C)CC2)c1CNC(=O)CC1CCCC1`, the cytotoxicity at 10 µM is -7.43%.
In the case of `NC(=O)CN1CCCN(C(=O)Cc2ccc3ccccc3c2)CC1`, the cytotoxicity at 10 µM stood at 7.82%.
As for `Cc1c(-c2cc(-c3cnn(C)c3C)n(CC(=O)NC3CC3)n2)cnn1C`, the cytotoxicity at 10 µM was found to be 9.26%.
Take `Cc1nn(C)c(Cl)c1C(=O)NCc1cccnc1N1CCOCC1`: the cytotoxicity at 10 µM is -132%.
The same measure for `O=C(CN1C(=O)c2ccccc2CS1(=O)=O)c1ccc(Cl)cc1`: 4.17%; for `CNS(=O)(=O)Cc1cccc(CNCc2ccsc2)c1`: 11.7%.
With `N#Cc1cc(C#N)c(SCC(=O)Nc2ccc(F)cc2)nc1N` the figure was -0.506%; with `Cc1ccc(C(=O)N2CC[C@@]3(O)CCN(C(=O)N(C)C)C[C@H]3C2)cc1Cl`, -45.5%.
For the compound `CCCc1cc(N2CCCC2Cn2nc(C)nc2C)n2ncnc2n1` (centres undefined), the cytotoxicity at 10 µM is -0.82%.
`CN1C(=O)CC[C@@H]2[C@H]1CCN2S(=O)(=O)c1cccs1`: the cytotoxicity at 10 µM is -1.54%.
Consider `CS(=O)(=O)N1CCC2(CC1)NCCn1c(-c3ccccc3)cnc12`, for which the cytotoxicity at 10 µM came to 3.61%.
Consider `CC(C)(NS(C)(=O)=O)c1nc(-c2ccncc2)no1`, for which the cytotoxicity at 10 µM is 12.9%.
With `COCC(=O)N1CCC2(CC1)c1ccccc1[C@@H](N1CCSCC1)[C@@H]2O`, the cytotoxicity at 10 µM is 4.58%.
As for `CN1CCC(N(CCc2ccccc2)C(=O)c2ccoc2)CC1`, the cytotoxicity at 10 µM is -5.42%.
For `CCOCCn1nc(C2CCNCC2)n(Cc2ccccc2)c1=O`, the cytotoxicity at 10 µM was 4.08%.
With `O=C(NCCc1ccccc1)N1C[C@@H]2C[C@H](C(=O)N3CCCC3)[C@H](C1)O2` the figure was 6.95%.
On to `Cc1ccc(N2CCCC(NC(=O)Cc3csc(C)n3)C2=O)cc1` (centres undefined), for which the cytotoxicity at 10 µM is -1.31%.
With `CCc1cnc(N2C[C@@H]3[C@@H](C(=O)N(C)C)CCS(=O)(=O)[C@@H]3C2)nc1`, the cytotoxicity at 10 µM was -108%.
The same measure for `CN(C)C(=O)N1CCN(c2ccc3ccc(C(=O)NC4CC4)cn23)CC1`: 6.53%; for `Cc1nc2sccn2c1C(=O)N1CCn2nc(C(=O)NC3CC3)cc2C1`: 9.63%; for `O=C(O)c1cnc(-c2cccc3c2CCNC3)c(Cl)c1`: 8.97%.
In the case of `CCCc1cc(CNC(=O)Cc2cc(C)no2)on1`, the cytotoxicity at 10 µM was -1.04%.
With `Cc1cc(C)cc(CCC(=O)N(C)CCc2cn[nH]c2)c1`, the cytotoxicity at 10 µM was found to be 3.04%.
Regarding `Cn1cnc(S(=O)(=O)NCCC(O)c2ccc3c(c2)OCO3)c1` (centres undefined), the cytotoxicity at 10 µM is -8.71%.
With `CCCN1CCC2(C1)c1ccccc1S(=O)(=O)N2Cc1ccc(F)cc1` (centres undefined), the cytotoxicity at 10 µM is 18.3%.
With `CS(=O)(=O)NC[C@H]1OC[C@@H]2CN(Cc3cccnc3)CC[C@@H]21`, the cytotoxicity at 10 µM was determined as 12.7%.
In the case of `CN(C)C(=O)[C@H]1C[C@@H]2CCN(Cc3ccoc3)C[C@@H]2O1`, the cytotoxicity at 10 µM was -99.7%.
With `COc1cc(CCO)c(OC)c2c1OCO2` the figure was -5.6%; with `CCc1n[nH]c(C2CN(C(=O)c3cnns3)CCO2)n1` (centres undefined), -3.43%.
For the compound `CC(C)(C)c1nnc(CN2CCCC(Cn3cncn3)C2)o1` (centres undefined), the cytotoxicity at 10 µM was -6.31%.
For `O=C(Cc1ccc2c(c1)CCCC2)NCCNc1cnccn1`, the cytotoxicity at 10 µM is -0.882%.
Regarding `Cc1cccc(CN2C[C@H](NS(C)(=O)=O)[C@@H]3OCCC[C@@H]32)n1`, the cytotoxicity at 10 µM was -0.179%.
With `CC(C)N(C)CC(=O)NCC(Cc1ccc(F)cc1)C(N)=O` (centres undefined), the cytotoxicity at 10 µM came out at 13.6%.
In the case of `COCCn1ccc2ccc(C(=O)N3CCN(C(C)=O)CC3)cc21`, the cytotoxicity at 10 µM was -8.6%.
With `Cc1ccc(N2CCC3(CCN(C(=O)c4ccoc4)CC3)CC2)nn1`, the cytotoxicity at 10 µM was -0.355%.
`COc1cc(C(=O)N(C)C(C)Cc2cc(C)ccn2)ccn1` (centres undefined): the cytotoxicity at 10 µM is -9.57%.
As to `CCc1nnc2n1CC(CNCc1nc(C)c(C)o1)CC2` (centres undefined), the cytotoxicity at 10 µM was -16%.
The same measure for `COc1ccc(CNCc2ccnc(N3CCOCC3)c2)cc1OC`: 1.64%; for `COc1ncccc1C(=O)NCC1Cc2ccccc2O1` (centres undefined): -13.4%; for `N#CCCN(CC1CCOC1)Cn1ccc(-c2ccccc2)n1` (centres undefined): -3.8%.
As for `Cc1nnc2ccc(N3CCC4(CCOC4)C3)nn12` (centres undefined), the cytotoxicity at 10 µM came out at 4.29%.
With `CC(C)(C)c1ncc(C(=O)NCCNC(=O)c2ccc(O)cc2)s1`, the cytotoxicity at 10 µM was determined as 45.3%.
Turning to `Cc1nc(CNC(=O)NC2CC(C)(C)OC2(C)C)sc1C` (centres undefined), the cytotoxicity at 10 µM was -3.77%.
Turning to `CC(C)Nc1cc(N2CCC(n3cc(C4CCCC4)nn3)CC2)ncn1`, the cytotoxicity at 10 µM turned out to be 7.81%.
For `CN(C)CCOc1cc(NC(=O)COCC(F)(F)F)ccn1`, the cytotoxicity at 10 µM was -2.29%.
`Cc1ccc(CN2C[C@@H]3[C@@H](C(=O)N4CCCC4)CCS(=O)(=O)[C@@H]3C2)cc1`: the cytotoxicity at 10 µM came to 0.411%.
`Cc1ccc(C(=O)N2CCCCC2CNC(N)=O)cc1F` (centres undefined): the cytotoxicity at 10 µM was -6.56%.
In the case of `CC(=O)N1CCOC(c2c(C(=O)NC(C)(C)C)sc3ccccc23)C1` (centres undefined), the cytotoxicity at 10 µM stood at 8%.
For the compound `O=C1CC2(CCCNC2)C(=O)N1Cc1ccccc1` (centres undefined), the cytotoxicity at 10 µM is 12.1%.
With `CN1CCC2(COCCN(Cc3ccc4c(c3)OCO4)C2)C1` (centres undefined) the figure was -2.05%.
As for `c1cnn(CC2CN(CC3CCCC3)CCO2)c1` (centres undefined), the cytotoxicity at 10 µM was -2.55%.
Regarding `COCCn1cc2c(n1)C(CNC(=O)c1cc(C)[nH]c1C)OCC2` (centres undefined), the cytotoxicity at 10 µM is 8.81%.
Consider `O=C(Cc1ccc(F)cc1Cl)N1CC[C@H](CO)[C@@H](O)C1`, for which the cytotoxicity at 10 µM stood at 8.08%.
For `NC(=O)C1CCCN(C(=O)c2cnc3c(cnn3C3CCCC3)c2)C1` (centres undefined), the cytotoxicity at 10 µM was -5.54%.
With `O=c1c2ccccc2nc2n1C(CSc1ccc(Cl)cc1)CN2` (centres undefined), the cytotoxicity at 10 µM was found to be 9.38%.
Turning to `Cn1ccc(C(=O)Nc2cc(F)ccc2OCC2CCCO2)cc1=O` (centres undefined), the cytotoxicity at 10 µM was -1.59%.
